Measurements gathered from unrelated publications.
Lines come from different studies, so protocols differ.
Target: Insulin receptor-related protein (INSRR, Homo sapiens, UniProt P14616)

CC(C)CC(=O)N1CCc2nc(-c3ccc(Br)cc3)nc(N(C)Cc3ccccc3)c2C1 — remaining binding (cell-free assay; competition with immobilised ligand; 0.1 µM): 100%
Nc1nc(Nc2ccccc2)sc1C(=O)c1c(F)cccc1F — remaining activity (enzyme activity; inhibitor; 10 µM): 24%
CCN(CC)CCNC(=O)c1c(C)[nH]c(/C=C2\C(=O)Nc3ccc(F)cc32)c1C — inhibition (enzyme activity; inhibitor; 0.3 µM): 25%
CC(=O)N1CCC(c2ccc(C(=O)NC(=N)N)cc2C(F)(F)F)CC1 — remaining binding (cell-free assay; competition with immobilised ligand; 1 µM): 100%
COc1ccc(COc2ccc(Cc3cnc(N)nc3N)cc2OC)cc1 — remaining signal (cell-free assay; 0.5 µM): 99.4%
Cc1ccc(Nc2nccc(N(C)c3ccc4c(C)n(C)nc4c3)n2)cc1S(N)(=O)=O — inhibition (enzyme activity; inhibitor; 0.3 µM): -22%
Oc1cccc(-c2nc(N3CCOCC3)c3oc4ncccc4c3n2)c1 — remaining activity (enzyme activity; inhibitor; 10 µM): 89%
CCN(CC)c1ccc(C2=NNC(=O)CC2C)cc1[N+](=O)[O-] (stereo not shown) — remaining activity (enzyme activity; inhibitor; 10 µM): 97%
O=C(N[C@H]1CCCCC/C=C\C2C[C@@]2(C(=O)O)NC(=O)[C@@H]2C[C@@H](Oc3ccncc3)CN2C1=O)OC1CCCC1 (stereo partly shown) — remaining binding (binding; competition with immobilised ligand; 1 µM): 100%
N#CCCc1ccc2c(c1)-c1[nH]c3ccc([N+](=O)[O-])cc3c1CC(=O)N2 — remaining signal (cell-free assay; 0.5 µM): 99.2%
Nc1nc(NC2CCCCC2)sc1C(=O)c1ccccc1 — remaining activity (enzyme activity; inhibitor; 10 µM): 25%
CCS(=O)(=O)c1cc2cc(C[C@@](O)(CC(C)(C)c3ccc(F)cc3C(N)=O)C(F)(F)F)[nH]c2cn1 — remaining binding (cell-free assay; competition with immobilised ligand; 1 µM): 64%
CNC(=O)c1cc(Oc2ccc(NC(=O)Nc3ccc(Cl)c(C(F)(F)F)c3)cc2)ccn1 — inhibition (enzyme activity; inhibitor; 10 µM): 8%
CN1CC(Oc2cnc(C#N)cc2-c2ccn3nc(NC(=O)C4CC4)cc3c2)C1 — inhibition (enzyme activity; inhibitor; 1 µM): -4%
COc1cc2ncnc(Nc3ccc(Oc4ccccc4)c(C)c3C)c2cc1OC — inhibition (enzyme activity; inhibitor; 1 µM): 2%
FC(F)c1nc2ccccc2n1-c1nc(N2CCOCC2)nc(N2CCOCC2)n1 — remaining activity (enzyme activity; inhibitor; 10 µM): 88%
COc1cc(Cl)c(C(=O)N[C@@H](CN[C@H]2CC[C@@H](N)CC2)Cc2ccc(C#N)cc2)cc1-c1ccc(CN[C@H](C)c2ccc(C)cc2)o1 — remaining activity (enzyme activity; inhibitor; 1 µM): 98%
O=C(Nc1cnn(-c2csc(C(=O)NC3COC3)c2)c1)Nc1ccccc1Cl — remaining activity (enzyme activity; inhibitor; 5 µM): 96%
Cc1ccc(C(=O)NCc2ccsc2)cc1C#Cc1cn(C(C)C)c2ncnc(N)c12 — activity vs control (enzyme activity; inhibitor; 1 µM): 105%
O=C(NC[C@@H]1[C@H]2CN(C(=O)OCc3cc(C(F)(F)F)cc(C(F)(F)F)c3)C[C@@H]12)c1ccc2[nH]nnc2c1 — remaining binding (cell-free assay; competition with immobilised ligand; 1 µM): 83%
Cc1sc(C(=O)NC2COC2)cc1-n1cc(NC(=O)Nc2c(F)cccc2Cl)cn1 — remaining activity (enzyme activity; inhibitor; 10 µM): 71.9%
CC(=O)c1c(NS(C)(=O)=O)c2cc(-c3ccc(Cl)cc3)c(-c3ccc(Cl)cc3Cl)nc2n(C)c1=O — remaining binding (cell-free assay; competition with immobilised ligand; 1 µM): 93%
Nc1ncnc2occ(-c3ccc(NC(=O)Nc4cc(C(F)(F)F)ccc4F)cc3)c12 — remaining signal (cell-free assay; 20 µM): 0.85%
COc1cc(Nc2cnc(C#N)c(O[C@H](C)CN(C)C)n2)ncc1-c1cnn(C)c1 — remaining activity (enzyme activity; inhibitor; radiometric; 1 µM): 103%
CCOC(=O)c1cc2cc(-c3cc(C(=O)NCc4ccc(C(=O)O)cc4)nn3C)ccc2[nH]1 — remaining binding (cell-free assay; competition with immobilised ligand; 0.1 µM): 77%
Cc1cc(NC(=O)c2cccc3cc(-c4cccc5[nH]nc(N)c45)ccc23)ccc1F — activity vs control (enzyme activity; inhibitor; 0.1 µM): 106%
CC(C)(C)c1nc2c(s1)c1nc(N)ncc1c1ccc(NS(=O)(=O)c3c(F)cccc3F)c(F)c12 — remaining activity (enzyme activity; inhibitor; radiometric; 1 µM): 107%
O=C(O)[C@@H]1[C@@H](Cn2nnc3ccccc3c2=O)CC[C@H]1C(=O)c1ccc(OCCC2CCOCC2)cc1 — remaining binding (cell-free assay; competition with immobilised ligand; 1 µM): 100%
